Source: PubChem BioAssay (several laboratories)
The list is not random: actives were taken first. Their share in the collection is about 4.1%.
KCC2 mod: modulators of human KCC2 chloride dependent transport; B-score of Tl+ flux slope (higher = more flux/activation; lower = inhibition) at 10 µM; actives 2.2% (n = 190,000); KCC2 cells, thallium flux FluoZin-2 fluorescence;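 active = thallium flux slope and its plate-corrected score both differing from the plate sample mean at a set confidence after two filtering rounds, in either direction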;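 also: slope of fluorescence scaled to starting intensity during 10 to 20 s after thallium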
KCNQ1 inh: human KCNQ1 channel inhibition. CHO-K1 KCNQ1, FluxOR thallium flux fluorescence; active compounds read high. actives 1.3% (n = 310,000). AID 2642. B-score at 10 µM;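 active = compounds whose thallium flux B-score, printed positive for inhibition, exceeds three library SD while starting fluorescence stays within three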;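 also: channel opened by potassium depolarization with thallium stimulus after 20 min compound exposure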
KCNQ1 act: potentiates or activates the human KCNQ1 potassium channel; P51787; CHO-K1 KCNQ1, thallium flux FluxOR fluorescence; active compounds read high; B-score at 10 µM; actives 0.35% (n = 310,000); AID 2648;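 active = fluorescence ratio B-score, a plate-corrected score, at least three library SD, with initial intensity B-score within 5 SD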
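Assay system: CHO-K1 cells stably expressing KCNQ1. Medium: assay buffer for compound exposure, DMSO matched across wells. Timing: 37 °C overnight plating, 90-min dark dye load, 20-min compound pretreatment. Signal: kinetic FluxOR fluorescence, 10 s baseline plus 110 s post-stimulus.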
hERG rescue: compounds protecting human hERG from proarrhythmic drug block | Q12809 | CHO-hERG, FluxOR thallium flux, dofetilide IC70 present | activation (rescue from dofetilide block), less the hit threshold, % at 10 µM | actives 0.51% (n = 310,000) | AID 1511;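 active = activation above the mean of controls blocked by dofetilide plus 5 SD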;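 also: thallium influx through hERG after potassium depolarization seen as dye fluorescence rise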
KCNK3 block: human KCNK3 channel inhibition, primary screen; O14649; CHO-KCNK3 thallium flux, FluxOR fluorescence; active compounds read low; B-score at 10 µM; actives 0.84% (n = 340,000); AID 602410;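 active = B-score under library mean minus 4 SD, starting fluorescence ratio at most library mean plus 5 SD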;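 also: more negative B-score means stronger inhibition of thallium flux through KCNK3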
KCNK9 block: human KCNK9 channel inhibition; HEK293 KCNK9, FluxOR thallium flux fluorescence; active compounds read low; actives 1.2% (n = 310,000); Q9NPC2; B-score at 10 µM;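 active = ratio B-score over 3 SD below the library mean, with starting fluorescence within 5 SD of its mean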;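 also: negative B-score means less thallium flux so channel inhibition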
KCNK9 block conf: confirmation of human KCNK9 potassium channel inhibitors | inhibition, % at 10 µM | actives 43% (n = 4,900) | HEK293 KCNK9 cells, FluxOR thallium flux fluorescence | shares compounds with KCNK9 block;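 active = thallium signal inhibited by more than 5 SD of the compound-free buffer control wells, on both duplicate plates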;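 also: 0% = assay buffer control wells without compound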
Kir21 sel: mouse Kir2.1 off-target activity of KCNK9 modulators. shares compounds with KCNK9 block. Kir2.1 cells, FluxOR thallium flux fluorescence. inhibition, % at 10 µM. actives 4% (n = 4,900);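 active = thallium signal drop more than 5 SD beyond the mean of the no-compound control wells, seen in both duplicate plates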;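 also: signal is fluorescence rise after thallium addition divided by baseline fluorescence; plate controls were assay buffer only for no effect and full block by chlorpromazine control for full effect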
Target sequence (P35561 whole entry, looked up): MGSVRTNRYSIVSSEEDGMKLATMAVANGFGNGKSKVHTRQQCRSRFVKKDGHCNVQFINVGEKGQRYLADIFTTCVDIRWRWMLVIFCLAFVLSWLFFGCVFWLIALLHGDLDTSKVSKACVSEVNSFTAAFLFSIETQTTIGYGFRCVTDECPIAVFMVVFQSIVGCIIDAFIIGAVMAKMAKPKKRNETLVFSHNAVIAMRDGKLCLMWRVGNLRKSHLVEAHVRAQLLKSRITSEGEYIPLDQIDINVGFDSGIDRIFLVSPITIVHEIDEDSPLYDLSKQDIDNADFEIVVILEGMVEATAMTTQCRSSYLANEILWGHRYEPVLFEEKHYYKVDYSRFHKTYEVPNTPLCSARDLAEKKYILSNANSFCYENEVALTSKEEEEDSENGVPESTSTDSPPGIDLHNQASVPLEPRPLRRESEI
HEK293 Tl ctr: second counter-screen for KCNK9 modulators: effect in non-induced cells; shares compounds with KCNK9 block; non-induced KCNK9-HEK293, FluxOR thallium flux; inhibition, % at 10 µM; actives 40% (n = 4,900); AID 492997;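 active = thallium signal drop beyond 5 SD of the untreated control mean, on both duplicate plates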;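 also: plate controls were buffer only IC0 wells for no effect and SID17386958 at its maximal inhibitory level for full effect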
Numbers without * were called inactive; i = inactive; / = no result shown.

SMILES	KCC2 mod	KCNQ1 inh	KCNQ1 act	hERG rescue	KCNK3 block	KCNK9 block	KCNK9 block conf	Kir21 sel	HEK293 Tl ctr
CCOc1ccc(CCNC(=O)c2cc3c(C)nccc3[nH]c2=O)cc1OCC	-2.5	i	i	-20	i	i	/	/	/
CCc1cccc(N(CC(=O)NCc2ccc(F)cc2)C(=O)c2csnn2)c1	-2.2	i	i	0	i	i	/	/	/
N#Cc1ccc(Cl)cc1NC(=O)CNc1cccc(S(=O)(=O)N2CCCC2)c1	/	/	/	/	i	/	/	/	/
CN(CC(=O)Nc1cccc(F)c1)C(=O)CCCn1c(=O)oc2ccccc21	/	i	i	-5	i	i	/	/	/
COc1ccccc1-n1c2nc3ccccc3nc2c2c(=O)n(-c3cc(C)cc(C)c3)cnc21	-0.12	i	i	-10	i	-8.5*	i	i	25%*
O=S(=O)(N/N=C/c1ccc(Cl)cc1)c1ccc(Cc2ncc(C(F)(F)F)cc2Cl)s1	-0.65	10*	i	-17	-9.3*	i	i	i	i
CCCCN(c1ccccc1)S(=O)(=O)c1cccc(C(=O)O)c1	-0.78	i	i	-15	i	i	/	/	/
CC1=NN(C(=O)c2ccc(Cn3ccc([N+](=O)[O-])n3)cc2)C(O)(C(F)(F)F)C1 (stereo not drawn)	-0.81	i	i	-4	i	i	/	/	/
Cn1nc(C(=O)OCC(=O)Nc2ccc(Cl)cc2Cl)c2ccccc2c1=O	/	/	/	/	i	/	/	/	/
CCN1C(=O)[C@H]2[C@@H](c3ccc(C)cc3)N3C(=O)N(c4ccc(C)cc4)C(=O)[C@@]3(CC)[C@H]2C1=O	/	i	i	-8	i	i	/	/	/
C=CCn1c(SCC(=O)Nc2sccc2C(N)=O)nc2ccccc2c1=O	-1.5	i	i	-8	i	i	/	/	/
CN(C)CCCNc1oc(-c2ccccc2Cl)nc1S(=O)(=O)c1ccccc1	/	/	/	/	i	/	/	/	/
COC(=O)c1ccc(C(=O)OC)c(NC(=O)CN(C)Cc2cccc(Cl)c2Cl)c1	-0.18	i	i	-12	i	-12*	80%*	i	46%*
C=CCCO[C@@H]1O[C@@H](C)[C@H](O)C[C@H]1O	/	/	/	/	i	/	/	/	/
O=C(Cn1[nH]c(=O)c2ccccc2c1=O)NC1CCCCCC1	-0.38	i	i	-9	i	i	/	/	/
Cn1nnnc1SCc1ccc(F)cc1	0.81	i	i	-8	i	i	/	/	/
Cc1cc2nc(-c3ccc4c(c3)CCC4)ccn2n1	-0.096	i	i	-17	i	i	i	i	i
CCOC(=O)c1c(NC(=O)CSc2nc3ccccc3s2)sc(C)c1C	/	i	i	-11	i	i	i	i	i
Cc1cc(Cl)ccc1C(=O)C1CCCN(C(=O)c2n[nH]c3c2CCCC3)C1 (stereo not drawn)	/	i	i	-4	i	i	i	i	i
Cc1[nH]n(-c2ccc([N+](=O)[O-])cc2)c(=O)c1C=NCCN1CCN(C(=O)C(C)C)CC1	1.4	i	i	-6	i	i	/	/	/
CSCCC(NS(=O)(=O)c1ccc(C)cc1)C(=O)N1CCN(C(c2ccccc2)c2ccccc2)CC1 (stereo not drawn)	/	i	i	-14	i	-9.4*	35%*	i	32%*
COc1ccc(C)cc1NC(=S)NNC(=O)c1ccccc1Cl	/	/	/	/	i	/	/	/	/
CCN(C[C@H]1N[C@@](C)(C(=O)OC)[C@H]2C(=O)N(C)C(=O)[C@@H]12)C(=O)c1ccccc1	/	/	/	/	i	/	/	/	/
Cc1ccc(C)c(-c2csc(NC(=O)C3=COCCO3)n2)c1	/	i	i	-23	i	-8.3*	i	i	38%*
O=C(CSc1ncn[nH]1)N1N=C2/C(=C/c3ccccc3)CCCC2C1c1ccccc1 (stereo not drawn)	1.7	i	i	-9	i	-12*	52%*	i	33%*
SMILES	KCC2 mod	KCNQ1 inh	KCNQ1 act	hERG rescue	KCNK3 block	KCNK9 block	KCNK9 block conf	Kir21 sel	HEK293 Tl ctr
O=S(=O)(c1ccccc1)N1CCCC1c1cccs1 (stereo not drawn)	-0.31	i	i	-15	i	i	/	/	/
Cc1ccc(NS(=O)(=O)c2cccc(C(=O)NCCc3c[nH]c4ccccc34)c2)c(C)c1	-1	i	i	-17	i	i	i	i	27%*
CCN(CC)c1ccc(C=Nc2ccccc2C)c(O)c1	-0.093	i	i	-9	i	i	/	/	/
Cc1c(NC(=O)C(C)OC(=O)CC2CC3CCC2C3)c(=O)n(-c2ccccc2)n1C (stereo not drawn)	0.46	i	i	-12	i	i	/	/	/
CC(CCc1ccccc1)NC(=O)c1ccc(C(=O)NC(C)CCc2ccccc2)cc1 (stereo not drawn)	-0.31	/	/	/	i	/	/	/	/
O=C(OCc1nnc(-c2ccccc2)o1)C12CC3CC(CC(Br)(C3)C1)C2	-0.21	i	i	-14	i	i	i	i	i
COc1ccccc1NC(=O)c1ccc(NC(=O)COC(=O)C2CC2C)cc1 (stereo not drawn)	-1.4	i	i	-5	i	i	/	/	/
COc1ccc(-c2cccc(-c3cc(=O)oc4cc5c(cc34)OCO5)c2)cc1	/	/	/	/	i	/	/	/	/
Nc1ncc(Br)cc1S(=O)(=O)NCCC(=O)N1CCN(c2ncccn2)CC1	/	i	i	-5	i	i	/	/	/
Cc1nc(C(=O)Nc2cc(Cl)ccc2Cl)nn1-c1cc(OC(C)C)c(Cl)cc1Cl	-0.4	i	i	-9	i	i	/	/	/
O=C(Nc1cccc(S(=O)(=O)N2CCCCCC2)c1)C1CCN(C(=O)c2ccc(Cl)cc2)CC1	/	i	i	-10	i	i	i	i	i
Cc1ccc(-c2[nH]c(-c3ccc(C(=O)O)cc3)nc2-c2ccccc2)cc1	0.015	i	i	-12	i	i	/	/	/
COc1ccc(C)cc1NC(=O)CC(O)(C(F)(F)F)C(F)(F)F	0.86	i	i	-15	i	-9.6*	i	i	i
